Series [1] addresses T1, 5-hydroxytryptamine receptor 1D (Homo sapiens, UniProt P28221). As to the kind of experiment: Efficacy was evaluated relative to human 5-hydroxytryptamine 1D receptor using [35S]GTP-gamma-S, as radioligand. The class given is functional.
Series [2] can be described thus: Rate of clearance in rat was determined. The format is ADME, organism-based. The settings on record: plasma, read-out: Clp. The method, boiled down:
(§1)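 Male Sprague–Dawley rats (~300 g) were fasted overnight and tail-artery cannulated under isoflurane, then allowed to recover for at least 30 min. Each received 3 mg/kg by tail-vein bolus (3 mg/mL in PEG 300:5 mM HCl 25:75) or by gavage (0.6 mg/mL in PEG 400:5 mM HCl 25:75), three rats per route. Serial blood was sampled up to 6 h. Plasma was analysed by solid-phase extraction and reverse-phase HPLC with fluorescence detection (ex 235, em 370 nm) against spiked-plasma calibration curves.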

Series [3] is described as follows: Oral bioavailability in rat. The format is ADME, organism-based. The settings on record: in vivo. The method, boiled down: as §1
Series [4] deals with T1, 5-hydroxytryptamine receptor 1D. Kind of series: Displacement of specific [3H]5-HT binding to cloned human 5-hydroxytryptamine 1D receptor expressed in CHO cells. The class given is cell-based. The method, boiled down:
(§2)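 Radioligand binding to human 5-HT1D and 5-HT1B receptors stably expressed in CHO cells. Radioligand was used at approximately its KD for each receptor. IC50 values are the logarithmic mean of 2–5 independent determinations, each run in duplicate. Maximum variance from the mean of log(IC50) was 4%. Selectivity is IC50(1B)/IC50(1D).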

Series [5] concerns the target T2, 5-hydroxytryptamine receptor 1B (Homo sapiens, UniProt P28222). As to the kind of experiment: Efficacy was evaluated relative to human 5-HT1B receptor using [35S]GTP-gamma-S, as radioligand. The format is functional.
Series [6] deals with T2, 5-hydroxytryptamine receptor 1B. As to the kind of experiment: Agonist-induced [35S]GTP-gamma-S, binding in CHO cells stably transfected with human 5-hydroxytryptamine 1B receptor. The format is functional, cell-based. A digest of the protocol: (§3)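 [35S]GTPγS binding stimulated by agonist, measured in CHO cells stably transfected with the human 5-HT1D or 5-HT1B receptor. EC50 values are the logarithmic mean of 2–3 independent determinations. Maximum variance of individual log(EC50) values from the mean was 4%.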

Series [7] has the same target. As to the kind of experiment: Displacement of specific [3H]5-HT binding to cloned human 5-hydroxytryptamine 1B receptor expressed in CHO cells. The format is cell-based. The method, boiled down: as §2
Series [8] deals with T1, 5-hydroxytryptamine receptor 1D. Kind of series: Agonist-induced [35S]GTP-gamma-S, binding in CHO cells stably transfected with human 5-hydroxytryptamine 1D receptor. The format is functional, cell-based. The method, boiled down:
as §3

The target in series [9] is Serotonin 1 receptors; 5-HT1B & 5-HT1D (Homo sapiens) (UniProt P28222+P28221). Kind of series: Selectivity towards 5-HT1D and to that of 5-HT1B in CHO cells. The format is cell-based. The method, boiled down:
as §2

A short description of series [10]: pKa value by potentiometric method. The format is physicochemical. The method, boiled down:
(§4)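 Potentiometric titration in MeOH–H2O cosolvent with ionic strength set by 0.15 M KCl. Three titrations at different water/cosolvent ratios gave psKa values. Aqueous pKa was obtained by Yasuda–Shedlovsky extrapolation to 100% water, plotting psKa + log[H2O] against 1/ε.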

Series [11] can be described thus: Cmax in rat. The format is ADME, organism-based. To be noted: in vivo. A digest of the protocol: as §1
Series [12] is described as follows: pKa value by potentiometric. The class given is physicochemical. A digest of the protocol:
as §4

Series [13] relates to Rattus norvegicus. As to the kind of experiment: Oral absorption study in rat plasma obtained from hepatic portal vein after 0.5 hours of administration of 3 mg/kg orally. Also on record: dose 3 mg/kg. The class given is functional, organism-based. The method, boiled down: (§5)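 Male Sprague–Dawley rats, fasted overnight and with no surgery, received 3 mg/kg orally as a 0.6 mg/mL solution in PEG 400:5 mM HCl (25:75 v/v). Terminal blood was taken from the heart and hepatic portal vein under isoflurane at 0.5 and 2 h, three rats per time point. Plasma drug was measured by electrospray mass spectrometry. Values are mean ± SEM.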

Series [14] deals with Rattus norvegicus. Kind of series: Oral absorption study in rat plasma obtained from cardiac blood samples after 0.5 hours of administration of 3 mg/kg orally. The format is functional, organism-based. Also on record: dose 3 mg/kg. A digest of the protocol:
as §5

The target of series [15] is T2, 5-hydroxytryptamine receptor 1B. Kind of series: Efficacy of compound was evaluated relative to human 5-hydroxytryptamine 1B receptor using [35S]GTP-gamma-S, as radioligand. The format is functional.
A short description of series [16]: pKa value was determined. The format is physicochemical. The method, boiled down: as §4
In series [17] the test system is Rattus norvegicus. As to the kind of experiment: Oral absorption study in rat plasma obtained from cardiac blood samples after 2 hours of administration of 3 mg/kg orally. The format is functional, organism-based. Also on record: dose 3 mg/kg. A digest of the protocol:
as §5

Series [18] has as its system Rattus norvegicus. Kind of series: Oral absorption study in rat plasma obtained from hepatic portal vein after 2 hours of administration of 3 mg/kg orally. The class given is functional, organism-based. Also on record: dose 3 mg/kg. A digest of the protocol:
as §5

The nature of series [19]: Relative protonation energy of the compound.
The nature of series [20]: The compound was evaluated for the pKa units relative to N-methyl-piperazine. The format is physicochemical.
Series [21] in a line: The compound was evaluated for the pKa units relative to N-methyl-piperazine. The format is physicochemical.

“And” between values parts separate entries of the source, which are not always exact repeats. Equal values may be shown once. Some results are limits rather than exact numbers.

T1 sequence (P28221 whole entry): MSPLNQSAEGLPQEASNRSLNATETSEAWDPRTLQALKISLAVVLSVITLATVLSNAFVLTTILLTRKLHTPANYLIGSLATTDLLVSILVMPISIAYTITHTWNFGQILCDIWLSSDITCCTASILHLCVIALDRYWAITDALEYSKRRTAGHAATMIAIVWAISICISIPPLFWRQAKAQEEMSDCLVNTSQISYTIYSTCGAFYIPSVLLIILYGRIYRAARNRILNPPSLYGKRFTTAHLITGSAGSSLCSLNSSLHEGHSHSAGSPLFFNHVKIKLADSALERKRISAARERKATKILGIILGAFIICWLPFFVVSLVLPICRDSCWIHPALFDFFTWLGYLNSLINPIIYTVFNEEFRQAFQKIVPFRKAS
T2 sequence (P28222 whole entry): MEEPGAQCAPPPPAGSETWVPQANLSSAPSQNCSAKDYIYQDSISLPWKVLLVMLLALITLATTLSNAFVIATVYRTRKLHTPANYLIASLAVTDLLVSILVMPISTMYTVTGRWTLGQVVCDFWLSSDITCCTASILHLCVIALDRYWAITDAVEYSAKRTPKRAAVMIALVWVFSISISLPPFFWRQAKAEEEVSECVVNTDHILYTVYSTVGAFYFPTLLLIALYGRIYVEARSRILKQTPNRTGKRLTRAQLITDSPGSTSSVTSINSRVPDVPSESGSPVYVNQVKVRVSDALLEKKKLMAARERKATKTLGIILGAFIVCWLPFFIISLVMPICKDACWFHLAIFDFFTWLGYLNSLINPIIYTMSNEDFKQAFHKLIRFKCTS

For the compound `FC(F)(Cc1c[nH]c2ccc(-n3cnnc3)cc12)CN1CCC(OCc2ccccc2)CC1`, the values for the Efficacy in [1] and in series [5] were 100% and 78%, respectively. In addition, the clearance in [2] was 43 mL/min/kg. Besides, the bioavailability in [3] was 11%. For the same compound, the IC50 came to 8.5 nM in series [4] and 1000 nM in series [7]. In addition, the 50% effective concentration (EC50) in [6] amounted to 10000 nM; in series [8], 34 nM. In [9], this compound displayed a Selectivity of 118. Further, the pKa in series [10] stood at 5.9. Also, the Cmax in series [11] came to 157 ng/mL.

Compound `c1ccc(CN2CCN(CCCc3c[nH]c4ccc(-n5cnnc5)cc34)CC2)cc1` gave a pKa in series [12] of 8.2. Also, the IC50 in series [4] came to 0.14 nM. For the same compound, the Selectivity in series [9] came out at 79. Also, the results for the Plasma concentration in series [13] and in series [14] were 168 ng/mL and 42 ng/mL, respectively.

Take `Fc1cccc(CCN2CCN(CCCc3c[nH]c4ccc(-n5cnnc5)cc34)CC2)c1`: the clearance in [2] turned out to be 84 mL/min/kg. The bioavailability in series [3] was 27%. Further, the Efficacy in series [15] was 71%. The same compound yielded an EC50 in series [6] of 430 nM. The compound further yielded a pKa in [16] of 8.3. Moreover, in [9], the Selectivity came to 140.

For the compound `CN(Cc1ccccc1)C1CCN(CCCc2c[nH]c3ccc(-n4cnnc4)cc23)CC1`, in series [12], the pKa amounted to 9.3. In addition, the Plasma concentration was 5 ng/mL in series [17], 66 ng/mL in [18], 4 ng/mL in [13] and less than 1 ng/mL in [14]. The IC50 in series [4] is 2.1 nM; in series [7], 140 nM. The compound further came in with an Efficacy in series [5] of 77%. Moreover, the figures for the concentration giving a half-maximal response (EC50) in series [6] and in [8] were 1400 nM and 1.5 nM, respectively. This compound also registered a Selectivity in series [9] of 67.

In turn, `Fc1cccc(CCN2CCN(CC(F)(F)Cc3c[nH]c4ccc(-n5cnnc5)cc34)CC2)c1` yielded an Efficacy in [1] of 78%. In addition, the Plasma concentration was less than 4 ng/mL in series [17], 61 ng/mL in [18], 503 ng/mL in series [13] and less than 4 ng/mL in [14]. Moreover, in series [2], the clearance was determined as 67 mL/min/kg. The IC50 turned out to be 15 nM in [4] and 1600 nM in series [7]. In addition, in [8], the concentration giving a half-maximal response (EC50) is 35 nM. The compound further gave a Selectivity in series [9] of 107.

Take `CN1CCCCC1` [N-METHYLPIPERIDINE]: the RPE in [19] was 0. Besides, the “delta pKa” value in series [20] worked out at 0.

Turning to `CN1CCCC(F)C1` (configuration not stated), in series [19], the RPE is 4.42 and 2.5. The “delta pKa” value is -1.83 in series [20] and -3.24 in series [21].

On to `FC(Cc1c[nH]c2ccc(-n3cnnc3)cc12)CN1CCC(Cc2ccccc2)CC1` (configuration not stated), for which the Plasma concentration in series [17] worked out at 46 ng/mL; in [18] it was 258 ng/mL; in series [13] it was 781 ng/mL; in [14], 196 ng/mL. In addition, the bioavailability in [3] came to 14%. In addition, the values for the concentration for half-maximal inhibition (IC50) in [4] and in [7] were 0.9 nM and 62 nM, respectively. The same compound had an Efficacy in series [5] of 77%. Further, the values for the concentration for a half-maximal effect (EC50) in series [6] and in series [8] were 450 nM and 0.9 nM, respectively. Moreover, the Selectivity in [9] was found to be 69. Also, in series [10], the pKa is 8.7.

Turning to `c1ccc(CC2CCN(CCCc3c[nH]c4ccc(-n5cnnc5)cc34)CC2)cc1`, the pKa in series [12] came out at 9.7. The Plasma concentration is less than 2 ng/mL in [17], 33 ng/mL in series [18], 25 ng/mL in series [13] and less than 2 ng/mL in series [14]. For the same compound, the 50% inhibitory concentration (IC50) in [4] amounted to 0.3 nM; in series [7] it was 19 nM. The compound further registered an Efficacy in series [5] of 62%. The compound also came in with an EC50 in [6] of 120 nM. The compound further had a Selectivity in [9] of 63.

Regarding `CC(CN1CCN(CC(F)(F)Cc2c[nH]c3ccc(-n4cnnc4)cc23)CC1)c1ccccc1` (configuration not stated), the Efficacy in series [1] was found to be 123%; in [5], 53%. In addition, the figures for the IC50 in [4] and in series [7] were 6.2 nM and 1800 nM, respectively. For the same compound, the values for the concentration giving a half-maximal response (EC50) in series [6] and in [8] were 5100 nM and 16 nM, respectively. In [9], this compound gave a Selectivity of 290.

(Values after ChEMBL document CHEMBL1132237, “Fluorination of 3-(3-(piperidin-1-yl)propyl)indoles and 3-(3-(piperazin-1-yl)propyl)indoles gives selective human 5-HT1D receptor ligands with improved pharmacokinetic profiles” (J Med Chem, 1999).)
